This excerpt belongs to a sample that is enriched for hits.
XBP1 UPR activ = activators of adaptive XBP1 UPR arm, primary screen, cell-based, CHO-XBP1 luciferase reporter, luminescence, uHTS | 0.33% of 330,000 active | AID 463104, 2010 | IRE1-XBP1 UPR activation; percent of tunicamycin response, DMSO as zero | activation, % at 20 µM;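 active means versus positive control, 20 µM dose yields 30% or more activation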;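 further: 100% = tunicamycin at 10 µg/mL and 0% = DMSO only wells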
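Material: CHO-XBP1 cells stably carrying IRE1-XBP1-driven luciferase reporter | Medium: F12 with 10% serum | Compound dosing: 20 µM single concentration, DMSO 1% | Incubation: Overnight seeding at 37 °C, 6 h compound treatment at 37 °C | Detection: Steady-Glo luminescence read | Read-out basis: % activation of reporter signal versus tunicamycin and DMSO controls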
VLA-4 inh = inhibition in human VLA-4 binding assay, primary screen, VLA-4 allosteric modulator project, MLPCN library, flow cytometry, VLA-4 expressing cells. ligand binding flow cytometry. inhibition, % (about 7 µM as worked out from the volumes in the protocol). 0.2% of 330,000 active; in the data active means inhibition above about 50%
UPR CHOP act = activators of apoptotic CHOP UPR arm, primary screen, cell-based, CHO-CHOP luciferase reporter, luminescence, uHTS; AID 449763, 2010; 0.34% of 330,000 active; UPR activation; percent of tunicamycin response over DMSO baseline; activation, % at 10 µM;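 active means at 10 µM dose, activation of 40% or more, normalized to positive control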;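 further: 100% = tunicamycin at 10 µg/mL and 0% = DMSO alone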
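Assay system: CHO-CHOP cells, stable luciferase reporter of PERK-eIF2a-CHOP signalling / Buffer or medium: F12 plus 10% serum / Compound dosing: one dose, 10 µM in 0.5% DMSO / Times: 6 h compound treatment, 37 °C / Technique: luciferase luminescence / Read-out: % reporter activation, DMSO baseline versus tunicamycin full activation / Benchmarks: tunicamycin and DMSO controls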
Beta2AR agonist = beta2AR agonists driving receptor internalization, primary screen, cell-based, FAP fluorogen, flow cytometry; response, % (concentration not given with the values); Am2.2-beta2AR cells; Beta-2 adrenergic receptor (Homo sapiens), P07550; AID 504454, 2011; 0.43% of 340,000 active;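 active means response above a set limit, near 3 SD of response in nonfluorescent compounds, cut at about 42% in these data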
Target sequence (P07550 whole entry, looked up): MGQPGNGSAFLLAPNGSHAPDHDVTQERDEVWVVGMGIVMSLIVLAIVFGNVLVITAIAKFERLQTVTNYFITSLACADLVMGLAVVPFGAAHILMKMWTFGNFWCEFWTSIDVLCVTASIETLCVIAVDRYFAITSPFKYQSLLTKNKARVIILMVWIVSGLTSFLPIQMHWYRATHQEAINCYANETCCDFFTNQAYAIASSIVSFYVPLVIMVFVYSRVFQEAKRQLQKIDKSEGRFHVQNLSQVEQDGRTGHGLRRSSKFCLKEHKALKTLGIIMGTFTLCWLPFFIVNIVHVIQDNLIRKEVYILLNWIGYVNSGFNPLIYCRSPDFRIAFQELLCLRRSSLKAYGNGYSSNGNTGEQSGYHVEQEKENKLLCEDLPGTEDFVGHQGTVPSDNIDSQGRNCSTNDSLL
CHOP inhibitor = inhibitors of CHOP promoter induction, primary screen, cell-based, unfolded protein response, luciferase reporter; CHO-K1 CHOP-promoter luciferase, tunicamycin-induced, 15-18 h; inhibition, % at 10 µM; 3.8% of 220,000 active; AID 2732, 2010;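 active means compounds that reduced the stress-induced luciferase reporter signal by more than about 70% of percent inhibition, limit read from the data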;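 further: 0% = tunicamycin plus vehicle and 100% = wells without tunicamycin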
* marks the source's active call; other numbers are inactive results; . = not tested or not shown; ! = not confirmed by another sample.

SMILES | XBP1 UPR activ | VLA-4 inh | UPR CHOP act | Beta2AR agonist | CHOP inhibitor
N#C/C(=C\c1cn(Cc2ccc(F)cc2)c2ccccc12)C(=O)NCc1ccco1 | 0 | -2 | -1 | -4 | 77*
CCn1c(=O)c([N+](=O)[O-])c(NCC2CCCO2)c2ccccc21 (stereo unspecified) | 4 | -5 | 1 | 0 | 1
Cc1ccc(/C=C2\SC(=S)N(CC(=O)Nc3cccnc3)C2=O)cc1 | -1 | -11 | 0 | 12 | 86*
CCCC1=C(C(=O)OCC)C(c2ccc(OC)c(C)c2OC)C(C#N)=C(N)O1 (stereo unspecified) | -5 | 3 | -3 | -2 | 72*
O=C(Cc1c(F)cccc1Cl)Nc1cccc(S(=O)(=O)NC2=NCCCCC2)c1 | -5 | -4 | -2 | -4 | .
C=CCSc1nc2ccccc2c(=O)n1Cc1ccccc1 | -1 | 47 | -4 | -10 | 87*
S=C(Nc1ccc(Nc2ccccc2)cc1)NC1CCCCCC1 | 0 | 21 | 3 | 0 | 80*
COc1cc(OC)c(NS(=O)(=O)c2ccc3c(c2)NC(=O)CO3)cc1Cl | -2 | 0 | 1 | 5 | .
c1ccc(CNc2ncnc3scc(-c4cccs4)c23)nc1 | 2 | 3 | -1 | 6 | 72*
COc1ccc(-c2coc3cc4oc(=O)cc(C)c4cc23)cc1F | 3 | -10 | 2 | 26 | -6
O=C(COc1ccccc1F)NC12CC3CC(CC(C3)C1)C2 | -2 | 2 | 0 | -15 | 40
C=Cc1c(C)c2cc3[nH]c(cc4nc(cc5nc(cc1[nH]2)C(C)=C5CCC(=O)O)C(CCC(=O)O)=C4C)c(C)c3C=C | -10 | 0 | -3 | 45*! | -2
O=C(CCCCl)NC(=S)Nc1cc(C(F)(F)F)ccc1N1CCOCC1 | 1 | 15 | 0 | -7 | 81*
Cn1nc(-c2ccc(Cl)cc2)c2cc(C(=O)N3CCN(c4ccccn4)CC3)sc21 | 5 | 25 | 4 | -13 | 90*
C#CCOCCOCCOCCNc1nc(N2CCN(C(=O)CCCCCCCCCCNC(=O)Cn3cc(CCCCCN)nn3)CC2)nc(N2CCN(C(=O)CCCCCCCCCCNC(=O)[C@@H](CCSC)n3cc(CCO)nn3)CC2)n1 | 0 | 33 | -1 | 75* | .
CCCC(=O)CN1C(=O)C2(OCCO2)c2ccccc21 | -2 | 21 | 1 | -2 | 30
CS(=O)(=O)N1CCC(Oc2ccccc2C(=O)N2CCC[C@H]2CO)CC1 | -3 | 12 | 3 | -1 | .
COc1ccccc1/C=C1\SC(=S)N(CC(=O)Nc2nnc(C)s2)C1=O | -3 | 0 | -1 | . | 72*
Cc1cccc(NC(=O)COC(=O)COc2ccc3c(c2)CCC3)c1 | -2 | 5 | -1 | -2 | .
COc1ccc(-c2csc3nc(C(C)(C)C)oc(=O)c23)cc1OC | -1 | 1 | 0 | -19 | 53
CC(C)CCNC(=O)CCc1nnc2n(CCCOC(C)C)c(=O)c3ccccc3n12 | 0 | 12 | -1 | -14 | .
Cn1c(=O)c2c(SCc3cccnc3)nc(CC(C)(C)C)nc2n(C)c1=O | 8 | -3 | 2 | -6 | 57
Cc1cc(-c2nnc(CCC(=O)N(CC3CCC3)CC3CCCO3)o2)no1 (stereo unspecified) | 3 | 0 | 4 | -14 | -21
Cc1ccc(-n2nnnc2SC(C(=O)c2c[nH]c3ccccc23)c2ccccc2)cc1 (stereo unspecified) | -2 | -2 | 2 | 7 | 72*
Cn1c(SCC(=O)Nc2cccc(F)c2)nnc1-c1cc2ccccc2o1 | 0 | 1 | 0 | -3 | 74*
SMILES | XBP1 UPR activ | VLA-4 inh | UPR CHOP act | Beta2AR agonist | CHOP inhibitor
Cc1csc(NC(=O)CSc2ccc(-c3ccccc3)nn2)n1 | 0 | 11 | 1 | -4 | -12
CCOC(=O)Cn1nc(-c2ccccc2)c2cnc3ccc(C)cc3c21 | 1 | -23 | 3 | 7 | 73*
Cc1cccc(C)c1OCCCCc1c(C)n[nH]c1C | -1 | 6 | 1 | 5 | 86*
CC(C)C1COC(c2cccn2Cc2ccccc2Cl)=N1 (stereo unspecified) | -3 | 2 | -2 | 3 | 4
Cc1nc2cc(NC(=O)c3cccc(S(C)(=O)=O)c3)ccc2o1 | -2 | -9 | 3 | -4 | .
CCOC(=O)Cc1ccc(NCc2ccc(Cl)cc2)cc1 | 1 | 0 | 0 | 7 | 78*
O=C(NNC(=O)C1COc2ccccc2O1)c1ccccc1O (stereo unspecified) | -1 | . | 0 | -3 | .
CCCCNC(=O)C(C1CCCCC1)N(CCN(C)C)C(=O)CCCN1C(=O)NC(c2ccc(-c3ccccc3)cc2)C(C(=O)OCc2ccccc2)=C1C (stereo unspecified) | 41* | . | 30 | . | .
O=c1[nH]c2ccc(Cl)cc2c(-c2ccccc2)c1SC(=S)N1CCCCC1 | -5 | -5 | -5 | 20 | 32
CC(C)Cc1cc(C(C)(C)C)ccc1OC(=S)N(C)C | -2 | -1 | 0 | 3 | .
O=C(Nc1cccc(C(F)(F)F)c1)N(Cc1ccc(Cl)cc1)CC(O)C(F)(F)F (stereo unspecified) | 1 | -7 | 0 | . | 74*
CCN=C1S/C(=C\c2cn(C(C)=O)nc2-c2ccccc2)C(=O)N1CC | 10 | -9 | 3 | -14 | 71*
CCn1c(SCC(=O)c2ccc(O)c(O)c2)nnc1-c1ccc(C)cc1 | 1 | -1 | 2 | -4 | -8
O=C(Nc1ccc(OC(F)F)cc1)c1cc[n+]([O-])cc1 | -2 | 27 | 1 | 1 | .
O=C(O)c1ccccc1C(=O)Nc1ccc(Oc2cccc3ccccc23)cc1 | . | . | . | 2 | 78*
CCCCNC(=O)CSc1nc2ccccc2n1S(=O)(=O)c1ccc(Cl)cc1 | 1 | 15 | 2 | -4 | 75*
O=[N+]([O-])c1ccc(COc2ccc(-c3[nH]ncc3-c3ccc(Cl)cc3)c(O)c2)cc1 | 0 | -7 | 2 | 12 | 82*
O=C(/C=C/c1cccnc1)/C=C/c1cccnc1 | . | . | . | 67* | 97*
COc1cc(NC(=O)c2ccco2)c(OC)cc1NC(=O)Nc1ccc(Cl)cc1 | -1 | 14 | 8 | -8 | -14
Fc1ccc(CSc2nc3ncc(Br)cc3[nH]2)cc1 | 0 | 13 | -1 | 1 | 74*

Bioassay records (PubChem)
